This is a sample that favours compounds with a hit; in the whole collection about 12% have one here.
Wee1 degr inh: blocks degradation of human Wee1 kinase | P30291 | HeLa Luc-Wee1K328M stability, luciferase luminescence; 100% = proteasome inhibitor MG132 effect | reporter increase, % at 5 µM | 220,000 tested, 1.2% active | AID 1321;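 active means activation above the mean of all tested compounds plus 3 SD, set per screening run, cut at about 8.8% in these data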;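 further: cells exposed to compound for 20 h before luminescence read; 0% = DMSO alone and 100% = MG132 at 30 µM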
CHOP inhibitor: blocks CHOP induction under ER stress; CHO-K1 CHOP-promoter luciferase, tunicamycin-induced, 15-18 h; inhibition, % at 10 µM; 220,000 tested, 3.8% active;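 active means compounds that reduced the stress-induced luciferase reporter signal by more than about 70% of percent inhibition, limit read from the data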;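 further: 0% = tunicamycin plus vehicle and 100% = wells without tunicamycin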
Lmaj promast: reduces viability of Leishmania major promastigotes; resazurin fluorescence viability; 200,000 tested, 9% active; AID 1063; inhibition, % at 10 µM;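 further: promastigotes grown with compound for 44 hours at 28 °C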
PKD1 kinase inh: blocks activity of human protein kinase D1; AID 797; inhibition, % (concentration not given with the values); 200,000 tested, 0.056% active; PKD1 kinase fluorescence polarization assay
Target sequence (Q15139 whole entry, looked up): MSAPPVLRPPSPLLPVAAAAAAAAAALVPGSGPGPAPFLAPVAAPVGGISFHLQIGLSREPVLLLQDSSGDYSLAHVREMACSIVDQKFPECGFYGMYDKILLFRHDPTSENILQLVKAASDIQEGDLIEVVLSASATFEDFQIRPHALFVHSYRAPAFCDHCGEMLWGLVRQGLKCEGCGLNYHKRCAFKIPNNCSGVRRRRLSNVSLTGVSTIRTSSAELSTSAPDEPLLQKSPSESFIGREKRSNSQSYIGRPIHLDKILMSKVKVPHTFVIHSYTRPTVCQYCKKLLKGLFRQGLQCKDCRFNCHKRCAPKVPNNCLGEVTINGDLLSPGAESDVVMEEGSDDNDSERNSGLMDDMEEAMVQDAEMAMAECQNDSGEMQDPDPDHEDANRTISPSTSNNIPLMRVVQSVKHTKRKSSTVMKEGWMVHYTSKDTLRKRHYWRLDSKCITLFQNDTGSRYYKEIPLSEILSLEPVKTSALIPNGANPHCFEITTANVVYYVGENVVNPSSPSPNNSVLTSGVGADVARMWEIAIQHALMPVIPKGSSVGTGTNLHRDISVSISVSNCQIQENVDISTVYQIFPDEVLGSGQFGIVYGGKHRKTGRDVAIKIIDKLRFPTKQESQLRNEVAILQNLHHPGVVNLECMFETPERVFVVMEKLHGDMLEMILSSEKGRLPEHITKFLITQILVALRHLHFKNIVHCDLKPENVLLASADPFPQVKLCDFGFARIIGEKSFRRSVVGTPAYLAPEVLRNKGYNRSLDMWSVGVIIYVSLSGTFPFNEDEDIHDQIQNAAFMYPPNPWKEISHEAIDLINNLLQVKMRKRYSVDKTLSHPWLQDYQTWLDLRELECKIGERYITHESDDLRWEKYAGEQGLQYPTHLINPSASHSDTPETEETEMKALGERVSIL
Arbovirus anti: antivirals against arbovirus infection. arbovirus infection cell-based antiviral screen. inhibition, % at 10 µM. 200,000 tested, 0.37% active. AID 1251; in the data active means inhibition above about 30%
Rad51 HR inh: Rad51 (human) homologous recombination inhibition. hRad51 DNA strand exchange, fluorescence dequenching. inhibition, % at 10 µM. 200,000 tested, 0.085% active. AID 1385;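 active means inhibition above 40% at the single screening dose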;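 further: 0% = DMSO control wells and 100% = blanks with heterologous ssDNA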
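material = hRad51 filaments on single-stranded DNA | reagent = Donor/quencher-labelled 47-bp dsDNA substrate | compound = 10 µM final, single point | schedule = strand-exchange reaction 15 min at room temperature | measured by = fluorescein emission 520 nm, excitation 485 nm | read-out basis = % inhibition versus plate control and blank means | benchmarks = plate controls and plate blanks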
Starred values were filed as active, the others as inactive; x = not tested or not shown. Unless noted, no stated cut-off is given here; in the data, active means inhibition above about 50%; inactive means the rest.

SMILES	Wee1 degr inh	CHOP inhibitor	Lmaj promast	PKD1 kinase inh	Arbovirus anti	Rad51 HR inh
CC(=O)c1c(N)c(C#N)c(C)n1-c1ccc(Br)cc1	-1	14	2	-8	3	6
O=C(NCCN1CCOCC1)c1ccccc1-c1ccccc1	-1	14	-7	1	16	5
CC(COc1cccc2ccccc12)CN1CCN(C)CC1 (stereo not drawn)	-3	29	83*	-8	-24	-4
COC(=O)c1ccccc1NC(=O)COc1ccccc1	13*	-7	-3	-6	3	-3
O=C(CN1CCC(NC(=O)c2ccccc2Cl)CC1)NCc1ccco1	5	3	10	-3	0	1
CSCCC(NC(=O)c1ccc([N+](=O)[O-])cc1Cl)C(=O)OCC(=O)C12CC3CC(CC(C3)C1)C2 (stereo not drawn)	0	31	99*	-12	-1	-1
CCn1cc(/C=N/NC(=O)COc2cccc3cccnc23)c2ccccc21	4	9	60*	-2	-1	3
O=C(NC1CCCCCCC1)c1cc(COc2ccc3ncccc3c2)on1	-1	81*	0	-3	4	4
Cc1ccc(-c2cc3c(N=O)c4ccccc4c-3n[nH]2)cc1	-3	65	41	1	-15	-10
CCN(CC)CCCN(C(=O)c1ccco1)c1nc(-c2ccc(C)cc2)cs1	0	-8	72*	-9	-35	-2
C/C=C/Cn1c(SCc2ccc(C)cc2)nc2c1c(=O)[nH]c(=O)n2C	-1	94*	14	6	1	13
COC(=O)c1cccc(NC(=O)c2ccco2)c1	2	17	45	-11	-1	3
CCn1c(CNC(=O)COc2ccc(C(C)C)cc2)nnc1SCC(=O)Nc1ccccc1C(C)C	-3	62	76*	-8	2	2
CN(C)/C=C(\C=O)c1ccc(Cl)cc1Cl	0	-8	-1	-3	9	6
CC(C)(C)c1nc(NC(=O)Nc2ccccc2)sc1Br	3	105*	-4	-1	-17	1
CCc1ccc(CNCc2ccc(F)cc2)cc1	0	-8	71*	-4	-1	x
CC(NC(=O)CSc1nnc(-c2cccc(S(=O)(=O)N3CCCCC3)c2)o1)C12CC3CC(CC(C3)C1)C2 (stereo not drawn)	-2	15	96*	2	-12	4
CCCC(c1nnnn1C(C)(C)C)N1CCN(C(=O)c2ccco2)CC1 (stereo not drawn)	-4	51	-3	5	11	x
CCCCNC(=O)c1cc2cc(CC)ccc2[nH]1	2	9	x	x	x	0
Cc1ccc(Cn2nnc3c(=O)[nH]c(C4CCN(S(=O)(=O)c5ccc(F)cc5)CC4)nc32)cc1	0	84*	-7	2	-14	x
O=[N+]([O-])c1cc(O)c2ncccc2c1	-3	45	100*	2	21	-2
Cc1cc(-c2nn(-c3ccccc3F)cc2CNCCc2cnc[nH]2)c(C)s1	3	-1	98*	6	1	x
O=c1cc(-c2ccco2)oc2c1ccc1ccccc12	-2	17	-3	-4	-2	-2
O=C(O)CNc1ccc(S(=O)(=O)C(F)(F)F)cc1[N+](=O)[O-]	0	2	x	x	x	-24
C=CCn1c(=O)c2c3c(sc2n2c(Nc4ccccc4)nnc12)CCCC3	7	66	52*	-4	11	2
SMILES	Wee1 degr inh	CHOP inhibitor	Lmaj promast	PKD1 kinase inh	Arbovirus anti	Rad51 HR inh
O=C(CCN1C(=O)/C(=C\c2ccccc2Cl)SC1=S)N1CCN(c2ccccc2)CC1	-3	14	91*	1	-23	-11
c1ccc2nc(-c3nc4ccccc4o3)ccc2c1	-2	71*	-5	-7	-15	2
Cc1ccc(NC(=O)Nc2ccccc2C#N)c(Cl)c1	3	9	66*	-4	-5	-12
O=C(CN(C(=O)CCC(=O)Nc1nccs1)c1ccc(F)c(Cl)c1)NCc1ccco1	0	16	90*	9	-5	-7
CCOC(=O)C1=C(C)NC(=O)CC1c1cc(OC)c(OC)cc1Br (stereo not drawn)	0	1	4	0	10	9
O=C(C(Cl)Cl)N1CCN(Cc2ccccc2)CC1	1	25	-5	-8	0	-7
CC(C)NC1=C(Cl)C(=O)c2ccccc2C1=O	-2	19	15	-5	-41	11
O=C(c1ccco1)N1CCN(CCOCCOc2cccc3ccccc23)CC1	-3	6	90*	-5	0	-5
Clc1ccccc1-c1nnc(-c2cccs2)o1	10*	-7	2	-2	-5	6
Cc1nn(C2CCS(=O)(=O)C2)c(C)c1C=O (stereo not drawn)	6	-3	-12	-4	1	4
CN(Cc1cccc(Cl)c1Cl)c1ccc(S(=O)(=O)N2CCCCC2)cc1[N+](=O)[O-]	0	15	5	1	8	x
CCOC(=O)c1cc(-c2ccccc2)sc1NC(=O)c1cc(OC)c(OC)c(OC)c1	-3	-3	46	-11	0	-7
COc1ccc(N2CCN(c3ccc(Cl)nn3)CC2)cc1	1	-13	2	-5	-1	14
CCOC(=O)C1CCCN(C(=O)CN2C(=O)/C(=C/c3ccc(OC)cc3)Oc3ccccc32)C1 (stereo not drawn)	0	64	74*	1	4	7
COC(=O)c1ccccc1NC(=O)c1ccccc1N(C)S(C)(=O)=O	0	14	19	-2	0	-4
C=CCc1ccc(OCCN2CCc3ccccc3C2)c(OC)c1	-4	30	83*	-4	14	1
Cc1c(C#N)c(O)n(CCO)c(=O)c1N=Nc1ccc2c(c1)COC2=O	-4	94*	x	x	x	-13
O=C(O)c1cccc(-c2ccc(/C=N/NC(=O)c3cccnc3)o2)c1	2	-4	-3	6	-3	12
COc1ccc(-n2c(COc3ccc(Cl)cc3)nnc2SCc2ccc(C#N)cc2)cc1	-2	-9	19	1	-13	-11
NNC(=O)c1cc2sccc2s1	6	-18	x	x	x	14
CCOCc1cc(=O)[nH]c(SC)n1	1	27	x	x	x	-1
CCCCn1c(SCC(=O)Nc2cc(C(F)(F)F)cc(C(F)(F)F)c2)nnc1C(CC)N(C)C (stereo not drawn)	-4	63	17	-3	-16	16
CCc1cc2c(=O)n(C(C)C(=O)OC3CCCCC3)cnc2s1 (stereo not drawn)	-2	72*	-2	5	-1	-1
CCN/C=C(\C#N)S(=O)(=O)c1ccc(Br)cc1	7	6	x	x	x	8
O=C(CCSc1ccccn1)c1ccccc1	-2	3	77*	-6	-29	30

Assay outcomes (PubChem)
